# Results taken from BindingDB's records for doi:10.1016/j.bmcl.2009.05.073 (Cytrx, 2009).
# Columns and labels:
# [1] = biological target: T1, Heat shock factor protein 1 (Homo sapiens, UniProt Q00613); assay: Amplification of HSF1 transcriptional activity in human heat shock-induced HeLa cells assessed as granule formation treated 1 hr before heat shock challenge measured after 2 hrs without recovery time by immunocytochemical staining
# T1 sequence (Q00613 whole entry): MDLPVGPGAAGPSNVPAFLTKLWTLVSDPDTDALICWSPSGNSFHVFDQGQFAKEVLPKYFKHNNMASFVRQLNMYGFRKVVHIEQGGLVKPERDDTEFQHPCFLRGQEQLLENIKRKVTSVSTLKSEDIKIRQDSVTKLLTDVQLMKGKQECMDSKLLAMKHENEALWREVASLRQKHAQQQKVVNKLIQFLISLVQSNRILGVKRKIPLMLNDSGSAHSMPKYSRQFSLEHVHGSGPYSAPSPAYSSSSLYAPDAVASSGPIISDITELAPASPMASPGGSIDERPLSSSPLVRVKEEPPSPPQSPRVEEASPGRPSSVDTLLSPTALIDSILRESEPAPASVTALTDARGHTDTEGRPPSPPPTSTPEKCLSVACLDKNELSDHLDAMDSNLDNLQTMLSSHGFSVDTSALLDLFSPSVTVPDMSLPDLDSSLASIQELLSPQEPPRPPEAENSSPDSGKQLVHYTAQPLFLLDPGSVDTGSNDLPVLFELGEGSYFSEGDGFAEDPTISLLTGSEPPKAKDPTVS
# Outline: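 HeLa cells given compound 1 h before mild heat shock at 41 °C for 2 h, no recovery; compound diluted 200-fold, 0.3 to 80 µM. Unstressed control plates kept at 37 °C for 3 h. HSF1 immunocytochemical staining, imaged at 10×.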
# [2] = biological target: T1, Heat shock factor protein 1; assay: Amplification of HSF1 transcriptional activity in human HeLa cells assessed as granule formation pretreated for 3 hrs by immunocytochemical staining
# Outline: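 HeLa cells pretreated with compound 1 h, then mild heat shock 41 °C for 2 h, no recovery; control arm pretreated 3 h at 37 °C without heat shock. Compound diluted 200-fold, 0.3 to 80 µM range.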
# [3] = Amplification of HSF1 transcriptional activity in human heat shock-induced HeLa cells assessed as granule formation treated 1 hr before heat shock challenge measured after 2 hrs without recovery time by immunocytochemical staining
EC50 [3],SMILES,other results
10 µM,"CCCCn1nc(-c2ccc(C)o2)[n+]([O-])c2c(=O)n(C)c(=O)nc1-2 [1-butyl-6-methyl-3-(5-methylfuran-2-yl)-5,7-dioxo-1,5,6,7-tetrahydropyrimido[5,4-e][1,2,4]triazine 4-oxide]",
9.9 µM,"CCCCn1nc(-c2ccc(C)o2)nc2c(=O)n(C)c(=O)nc1-2 [1-butyl-6-methyl-3-(5-methylfuran-2-yl)pyrimido[5,4-e][1,2,4]triazine-5,7(1H,6H)-dione]",
8.6 µM,"CCCCn1nc(-c2ccc(C)s2)[n+]([O-])c2c(=O)n(C)c(=O)nc1-2 [1-butyl-6-methyl-3-(5-methylthiophen-2-yl)-5,7-dioxo-1,5,6,7-tetrahydropyrimido[5,4-e][1,2,4]triazine 4-oxide]",
20.6 µM,"CCn1nc(-c2ccc(C)o2)[n+]([O-])c2c(=O)n(C)c(=O)nc1-2 [1-ethyl-6-methyl-3-(5-methylfuran-2-yl)-5,7-dioxo-1,5,6,7-tetrahydropyrimido[5,4-e][1,2,4]triazine 4-oxide]",
46.3 µM,"CCn1nc(-c2ccc(C)o2)nc2c(=O)n(C)c(=O)nc1-2 [1-ethyl-6-methyl-3-(5-methylfuran-2-yl)pyrimido[5,4-e][1,2,4]triazine-5,7(1H,6H)-dione]",
11.6 µM,"CCn1nc(-c2ccc(C)s2)[n+]([O-])c2c(=O)n(C)c(=O)nc1-2 [1-ethyl-6-methyl-3-(5-methylthiophen-2-yl)-5,7-dioxo-1,5,6,7-tetrahydropyrimido[5,4-e][1,2,4]triazine 4-oxide]",
24.7 µM,"CCn1nc(-c2ccc[nH]2)[n+]([O-])c2c(=O)n(C)c(=O)nc1-2 [1-ethyl-6-methyl-5,7-dioxo-3-(1H-pyrrol-2-yl)-1,5,6,7-tetrahydropyrimido[5,4-e][1,2,4]triazine 4-oxide]",

# More lines, now with the values behind:
SMILES,EC50 [3],other results
C=c1c(O)c(O)cc2c1=CC=C1[C@@]2(C)CC[C@@]2(C)[C@@H]3C[C@](C)(C(=O)O)CC[C@]3(C)CC[C@]12C,,EC50 [1]: 1.1 µM; EC50 [2]: 2.6 µM
"CCCCn1nc(-c2ncc[nH]2)nc2c(=O)n(C)c(=O)nc1-2 [1-butyl-3-(1H-imidazol-2-yl)-6-methylpyrimido[5,4-e][1,2,4]triazine-5,7(1H,6H)-dione]",7.7 µM,
"CCCCn1nc(-c2ccc(C)s2)nc2c(=O)n(C)c(=O)nc1-2 [1-butyl-6-methyl-3-(5-methylthiophen-2-yl)pyrimido[5,4-e][1,2,4]triazine-5,7(1H,6H)-dione]",16.8 µM,
"CCCCn1nc(-c2ccc3ccccc3n2)nc2c(=O)n(C)c(=O)nc1-2 [1-butyl-6-methyl-3-(quinolin-2-yl)pyrimido[5,4-e][1,2,4]triazine-5,7(1H,6H)-dione]",2.5 µM,
"CCCCn1nc(-c2nccs2)nc2c(=O)n(C)c(=O)nc1-2 [1-butyl-6-methyl-3-(thiazol-2-yl)pyrimido[5,4-e][1,2,4]triazine-5,7(1H,6H)-dione]",2.1 µM,
"CCCCn1nc(-c2ccccc2)nc2c(=O)n(C)c(=O)nc1-2 [1-butyl-6-methyl-3-phenylpyrimido[5,4-e][1,2,4]triazine-5,7(1H,6H)-dione]",14.8 µM,
"CCn1nc(-c2ncc[nH]2)nc2c(=O)n(C)c(=O)nc1-2 [1-ethyl-3-(1H-imidazol-2-yl)-6-methylpyrimido[5,4-e][1,2,4]triazine-5,7(1H,6H)-dione]",39.8 µM,
"CCn1nc(-c2ccco2)nc2c(=O)n(C)c(=O)nc1-2 [1-ethyl-3-(furan-2-yl)-6-methylpyrimido[5,4-e][1,2,4]triazine-5,7(1H,6H)-dione]",10.1 µM,
"CCn1nc(-c2ccc[nH]2)nc2c(=O)n(C)c(=O)nc1-2 [1-ethyl-6-methyl-3-(1H-pyrrol-2-yl)pyrimido[5,4-e][1,2,4]triazine-5,7(1H,6H)-dione]",35 µM,
"CCn1nc(-c2ccc(C)s2)nc2c(=O)n(C)c(=O)nc1-2 [1-ethyl-6-methyl-3-(5-methylthiophen-2-yl)pyrimido[5,4-e][1,2,4]triazine-5,7(1H,6H)-dione]",17.3 µM,
"CCn1nc(-c2cccs2)nc2c(=O)n(C)c(=O)nc1-2 [1-ethyl-6-methyl-3-thiophen-2-yl-pyrimido[5,4-e][1,2,4]triazine-5,7-dione]",5.1 µM,
"CCCCn1nc(-c2nc3ccccc3[nH]2)nc2c(=O)n(C)c(=O)nc1-2 [3-(1H-benzo[d]imidazol-2-yl)-1-butyl-6-methylpyrimido[5,4-e][1,2,4]triazine-5,7(1H,6H)-dione]",40.8 µM,
"Cn1c(=O)nc2n(Cc3ccc(F)cc3)nc(-c3nc4ccccc4s3)nc-2c1=O [3-(benzo[d]thiazol-2-yl)-1-(4-fluorobenzyl)-6-methylpyrimido[5,4-e][1,2,4]triazine-5,7(1H,6H)-dione]",14 µM,
"Cn1c(=O)nc2n(Cc3ccccc3)nc(-c3nc4ccccc4s3)nc-2c1=O [3-(benzo[d]thiazol-2-yl)-1-benzyl-6-methylpyrimido[5,4-e][1,2,4]triazine-5,7(1H,6H)-dione]",4.1 µM,
"CC(C)Cn1nc(-c2nc3ccccc3s2)nc2c(=O)n(C)c(=O)nc1-2 [3-(benzo[d]thiazol-2-yl)-1-isobutyl-6-methylpyrimido[5,4-e][1,2,4]triazine-5,7(1H,6H)-dione]",1.3 µM,
"CC(C)CCn1nc(-c2nc3ccccc3s2)nc2c(=O)n(C)c(=O)nc1-2 [3-(benzo[d]thiazol-2-yl)-1-isopentyl-6-methylpyrimido[5,4-e][1,2,4]triazine-5,7(1H,6H)-dione]",2.5 µM,
